Measurements as given in ChEMBL document CHEMBL1122325, “2-[(Phenylthio)methyl]pyridine derivatives: new antiinflammatory agents” (1983).
Active and inactive are the calls of the source. No cut-off for these calls is given here.

Tests used:
Rattus norvegicus [1] = species: Rattus norvegicus; test: animal or person; assay type: functional; settings: po
Rattus norvegicus [2] = species: Rattus norvegicus; test: Reduction in leukocyte numbers in rat pleural RPAR exudate.; assay type: functional
How it was run: (§1)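 Fasted male Sprague-Dawley rats (160-200 g, 8-10/group) received BSA 3 mg/kg iv, then 1 h later intrapleural rabbit anti-BSA γ-globulin (0.2 mL); oral compound (four doses, 0.2% methylcellulose) or vehicle 30 min before. At 4 h, exudate volume and white cell count by phenol red dye dilution; percent inhibition versus control mean; ED50 by least-squares regression.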

Rattus norvegicus [3] = test: Inhibition of dermal RPAR in rats following p.o. administration.; assay type: functional
How it was run: (§2)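 Male Sprague-Dawley rats (140-160 g, n=6/group), fasted 18 h, given iv BSA 0.15% w/v with 0.4% Evans Blue in saline, then test agent orally in 0.2% methylcellulose about 1 h later (three dose levels, vehicle controls). Anti-BSA rabbit γ-globulin injected intradermally 30 min post-dose; lesions excised at 4 h, dye-outlined diameters measured, percent inhibition of lesion area versus control; 40% inhibition dose by least-squares regression.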

Rattus norvegicus [4] = species: Rattus norvegicus; test: Reduction in exudate volume in rat pleural RPAR test.; assay type: functional
How it was run: as §1

Rattus norvegicus [5] = test: Inhibition of dermal RPAR in rats following p.o. administration; Not significant.; assay type: functional
How it was run: as §2

Rattus norvegicus [6] = species: Rattus norvegicus; test: (§3) Reduction in leukocyte numbers in rat pleural RPAR exudate; Nonactive.; assay type: functional, organism-based
How it was run: as §1

Rattus norvegicus [7] = species: Rattus norvegicus; test: as §3; assay type: functional, organism-based; remark: listed apart in the source
How it was run: as §1

Rattus norvegicus [8] = species: Rattus norvegicus; test: Reduction in exudate volume in rat pleural RPAR test; Nonactive.; assay type: functional, organism-based
How it was run: as §1

Rattus norvegicus [9] = species: Rattus norvegicus; test: Reduction in exudate volume in rat pleural carrageenan test.; assay type: functional
How it was run: (§4)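 Fasted male Sprague-Dawley rats (160-200 g, 8-10/group) dosed orally at four levels in 0.2% methylcellulose, or vehicle, 30 min before intrapleural carrageenin (125 μg in 0.2 mL saline); no iv BSA. Killed 4 h later; pleural exudate volume and white cells measured by phenol red dye dilution, inhibition calculated against vehicle controls.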

Rattus norvegicus [10] = test: Percent inhibition of rat dermal RPAR following 350 umol/kg p.o. administration.; assay type: functional; settings: po
How it was run: as §2

Rattus norvegicus [11] = species: Rattus norvegicus; test: Reduction in leukocyte numbers in rat pleural carrageenan test.; assay type: functional
How it was run: as §4

SMILES | inhibition in vivo at 350 µmol/kg (Rattus norvegicus [1]) [%] | ED40 (Rattus norvegicus [3]) [µM/kg] | also measured
Cc1cccc(CSc2ccc(Br)cc2)n1 | 28 |  | 
Cl.Fc1ccc(SCc2ccccn2)cc1 |  | 159 | ED50 (Rattus norvegicus [2]): 129 µmol/kg; ED50 (Rattus norvegicus [4]): 137 µmol/kg
Cl.Clc1ccc(SCc2ccccn2)cc1Cl |  | 402 | 
c1ccc(CSC2CCCCC2)nc1 | 21 |  | 
Cc1cccnc1CSc1ccc(Br)cc1 | 25 |  | 
Cc1ccc(SCc2ccccn2)cc1 |  |  | ED40 (Rattus norvegicus [5]): inactive
Cl.FC(F)(F)c1cccc(SCc2ccccn2)c1 |  | 307 | 
Brc1ccc(SCc2ccncc2)cc1 | 26 |  | 
c1ccc(CSc2nc3ccccc3o2)nc1 | 26 |  | 
Brc1ccc(SCCc2ccccn2)cc1 |  |  | ED40 (Rattus norvegicus [5]): inactive
c1ccc(CSc2nc3ccccc3s2)nc1 |  |  | ED40 (Rattus norvegicus [5]): inactive
Cc1ccc(CSc2ccc(Br)cc2)nc1 |  |  | ED40 (Rattus norvegicus [5]): inactive
Clc1ccc(OCc2ccccn2)cc1 | 39 |  | 
Brc1ccc(Sc2ccccn2)cc1.Cl |  | 369 | 
COc1ccc2c(c1)c(CC(=O)O)c(C)n2C(=O)c1ccc(Cl)cc1 [INDOMETHACIN] |  |  | ED40 (Rattus norvegicus [5]): inactive; ED50 (Rattus norvegicus [6]): inactive; ED50 (Rattus norvegicus [7]): inactive; ED50 (Rattus norvegicus [8]): inactive; ED50 (Rattus norvegicus [9]): 3 µmol/kg
Brc1ccc(SCC2CCCCN2)cc1 (stereo unspecified) |  | 430 | 
Brc1ccc(CSc2ccccn2)cc1 | 36 |  | 
Cl.[O-][S+](Cc1ccccn1)c1ccc(Br)cc1 (stereo unspecified) |  | 216 | 
Cl.Clc1ccccc1SCc1ccccn1 |  | 300 | 
Brc1ccc(SCc2cccnc2)cc1 | 23 |  | 
Clc1ccnc(CSc2ccc(Br)cc2)c1 |  |  | ED40 (Rattus norvegicus [5]): inactive
c1ccc(CCc2ccccn2)cc1 | 36 |  | 
Clc1ccc(Cc2ccccn2)cc1 | 35 |  | 
Brc1ccc(CSCc2ccccn2)cc1 | 31 |  | 
Oc1cccnc1CSc1ccc(Br)cc1 |  |  | ED40 (Rattus norvegicus [5]): inactive
COc1cccnc1CSc1ccc(Br)cc1 |  |  | inhibition in vivo at 350 µmol/kg (Rattus norvegicus [10]): 26%
CC(=O)Nc1ccc(SCc2ccccn2)cc1 | 30 |  | 

SMILES | inhibition in vivo at 350 µmol/kg (Rattus norvegicus [1]) [%] | ED40 (Rattus norvegicus [3]) [µM/kg] | also measured
Cl.c1ccc(SCc2ccccn2)cc1 |  | 101 | ED50 (Rattus norvegicus [2]): 252 µmol/kg; ED50 (Rattus norvegicus [4]): 172 µmol/kg
Cl.Oc1nc(SCc2ccccn2)nc2ccccc12 |  | 177 | 
Cl.Clc1ccc(SCc2ccccn2)cc1 |  | 186 | ED50 (Rattus norvegicus [2]): 162 µmol/kg; ED50 (Rattus norvegicus [4]): 154 µmol/kg
Cl.O=[N+]([O-])c1ccc(SCc2ccccn2)cc1 |  | 233 | 
C[C@]12CCC(=O)C=C1CC[C@@H]1[C@@H]2[C@@H](O)C[C@@]2(C)[C@H]1CC[C@]2(O)C(=O)CO [HYDROCORTISONE] |  | 33 | ED50 (Rattus norvegicus [11]): 25 µmol/kg; ED50 (Rattus norvegicus [2]): 50 µmol/kg; ED50 (Rattus norvegicus [4]): 38 µmol/kg; ED50 (Rattus norvegicus [9]): 33 µmol/kg
Brc1ccc(SCc2cc(-c3ccccc3)ccn2)cc1 |  |  | ED40 (Rattus norvegicus [5]): inactive
Cl.c1ccc(CSc2ncccn2)nc1 |  | 283 | 
Brc1ccccc1SCc1ccccn1.Cl |  | 282 | 
COc1cccc(SCc2ccccn2)c1.Cl |  | 273 | 
C[n+]1ccccc1CSc1ccc(Br)cc1 | 22 |  | 
CC(C)(C)c1ccc(SCc2ccccn2)cc1 | 34 |  | 
Cl.[O-][n+]1ccccc1CSc1ccc(Br)cc1 |  | 148 | 
Brc1ccc(NCc2ccccn2)cc1 |  |  | ED40 (Rattus norvegicus [5]): inactive
Oc1ccc(SCc2ccccn2)cc1 |  |  | ED40 (Rattus norvegicus [5]): inactive
CC(Sc1ccc(Br)cc1)c1ccccn1.Cl (stereo unspecified) |  | 212 | 
COc1ccc(SCc2ccccn2)cc1.Cl |  |  | Inhibition (Rattus norvegicus [5]): 23%
Cc1cc(C(C)(C)C)ccc1SCc1ccccn1 | 30 |  | 
CN1CCCCC1CSc1ccc(Br)cc1.Cl (stereo unspecified) |  | 159 | 
Cl.Clc1cccc(SCc2ccccn2)c1 |  | 223 | 
Nc1ccc(SCc2ccccn2)cc1 | 25 |  | 
Cc1ccc(O)c(CSc2ccc(Br)cc2)n1 |  |  | ED40 (Rattus norvegicus [5]): inactive
Cl.O=S(=O)(Cc1ccccn1)c1ccc(Br)cc1 |  | 192 | 
Brc1ccc(SCc2cccc(CSc3ccc(Br)cc3)n2)cc1 |  |  | ED40 (Rattus norvegicus [5]): inactive
Cl.Cl.c1ccc(CSc2ccncc2)nc1 |  | 149 | 
Clc1cccc(CSc2ccc(Br)cc2)n1 |  |  | ED40 (Rattus norvegicus [5]): inactive
Brc1ccc(SCc2ccccn2)cc1.Cl |  | 151 | ED50 (Rattus norvegicus [11]): 215 µmol/kg; ED50 (Rattus norvegicus [2]): 73 µmol/kg; ED50 (Rattus norvegicus [4]): 82 µmol/kg; ED50 (Rattus norvegicus [9]): 142 µmol/kg
